KCC2 mod: KCC2 cotransporter modulators, thallium flux, primary screen, cell-based, HEK293 KCC2, FluoZin-2 fluorescence, MLSMR | Solute carrier family 12 member 5 (Homo sapiens), Q9H2X9 | KCC2 cells, thallium flux FluoZin-2 fluorescence | B-score of Tl+ flux slope (higher = more flux/activation; lower = inhibition) at 10 µM | 190,000 compounds, 2.2% hits | AID 1456, 2008;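 active = thallium flux slope and its plate-corrected score both differing from the plate sample mean at a set confidence after two filtering rounds, in either direction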;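 note: slope of fluorescence scaled to starting intensity during 10 to 20 s after thallium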
KCNQ1 pot: potentiators or activators of KCNQ1 channel, primary screen, cell-based, thallium flux, high-throughput; Potassium voltage-gated channel subfamily KQT member 1 (Homo sapiens), P51787; CHO-K1 KCNQ1, thallium flux FluxOR fluorescence; active compounds read high; B-score at 10 µM; 310,000 compounds, 0.35% hits;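 active = fluorescence ratio B-score, a plate-corrected score, at least three library SD, with initial intensity B-score within 5 SD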
Target sequence (P51787 whole entry, looked up): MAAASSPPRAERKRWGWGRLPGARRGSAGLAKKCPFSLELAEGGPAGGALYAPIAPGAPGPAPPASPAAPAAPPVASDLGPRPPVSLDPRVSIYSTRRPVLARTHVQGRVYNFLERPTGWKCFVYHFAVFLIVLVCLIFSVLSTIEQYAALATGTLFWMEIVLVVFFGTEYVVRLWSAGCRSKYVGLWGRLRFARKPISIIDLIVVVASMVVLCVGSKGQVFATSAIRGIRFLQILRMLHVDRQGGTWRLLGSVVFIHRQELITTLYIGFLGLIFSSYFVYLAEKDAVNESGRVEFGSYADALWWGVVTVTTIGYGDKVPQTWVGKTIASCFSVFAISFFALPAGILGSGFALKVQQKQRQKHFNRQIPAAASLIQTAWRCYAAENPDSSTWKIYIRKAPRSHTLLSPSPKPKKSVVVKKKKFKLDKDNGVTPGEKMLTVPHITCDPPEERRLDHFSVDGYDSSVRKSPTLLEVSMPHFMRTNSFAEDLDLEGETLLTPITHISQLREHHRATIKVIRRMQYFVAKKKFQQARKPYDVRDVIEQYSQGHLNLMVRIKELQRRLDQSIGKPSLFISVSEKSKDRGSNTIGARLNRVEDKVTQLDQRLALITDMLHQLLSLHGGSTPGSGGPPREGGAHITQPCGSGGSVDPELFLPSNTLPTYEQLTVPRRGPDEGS
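Assay system: stable KCNQ1 CHO-K1 line; medium: assay buffer, equal DMSO in all wells; timing: 90 min dye loading and 20 min compound exposure, both at room temperature; technique: kinetic FluxOR thallium fluorescence, 10-s 1-Hz baseline, 110-s post-stimulus read; read-out basis: B score of baseline-normalized fluorescence ratio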
KCNQ1 inh: inhibitors of human KCNQ1 channel, primary screen, cell-based, thallium flux, high-throughput | CHO-K1 KCNQ1, FluxOR thallium flux fluorescence; active compounds read high | B-score at 10 µM | 310,000 compounds, 1.3% hits | Potassium voltage-gated channel subfamily KQT member 1 (Homo sapiens), P51787;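 active = compounds whose thallium flux B-score, printed positive for inhibition, exceeds three library SD while starting fluorescence stays within three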;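 note: channel opened by potassium depolarization with thallium stimulus after 20 min compound exposure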
KCNK9 inh: KCNK9 potassium channel inhibitors, primary screen, HEK293 cells, thallium flux; FluxOR thallium flux fluorescence; active compounds read low; B-score at 10 µM; AID 488922, 2010; 310,000 compounds, 1.2% hits; Potassium channel subfamily K member 9 (Homo sapiens), Q9NPC2;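 active = ratio B-score over 3 SD below the library mean, with starting fluorescence within 5 SD of its mean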;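 note: negative B-score means less thallium flux so channel inhibition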
hERG rescue: hERG rescue from dofetilide block, primary screen, cell-based, CHO-hERG, FluxOR thallium flux, dofetilide IC70; dofetilide IC70 present; activation (rescue from dofetilide block), less the hit threshold, % at 10 µM; 310,000 compounds, 0.51% hits;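 active = activation above the mean of controls blocked by dofetilide plus 5 SD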;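 note: thallium influx through hERG after potassium depolarization seen as dye fluorescence rise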
KCNK3 block: human KCNK3 channel inhibitors, primary screen, CHO cells, FluxOR thallium flux, B-score; Potassium channel subfamily K member 3 (Homo sapiens), O14649; FluxOR fluorescence; active compounds read low; B-score at 10 µM; 340,000 compounds, 0.84% hits; AID 602410, 2012;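 active = B-score under library mean minus 4 SD, starting fluorescence ratio at most library mean plus 5 SD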;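 note: more negative B-score means stronger inhibition of thallium flux through KCNK3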
Starred values were filed as active, the others as inactive; i = inactive; x = no result shown. In the library only some 4.1% were active in any assay of this set; here they are far more common.

SMILES	KCC2 mod	KCNQ1 pot	KCNQ1 inh	KCNK9 inh	hERG rescue	KCNK3 block
CN(C(=O)/C(N=Nc1cccc(C(F)(F)F)c1)=C(\O)C(F)(F)F)c1ccccc1	x	i	6*	i	-23.7	i
Cc1cccc2sc(NC(=O)Cn3cccc3)nc12	11.5*	i	i	i	-6.7	i
O=C(Nc1cccc([N+](=O)[O-])c1)NC1CCCCCCC1	x	i	7*	i	-18.1	i
CN(CC(=O)Nc1ccc(F)cc1)CC(=O)N1CCCCCC1	x	x	x	x	x	i
O=C(Cc1ccccc1)NC(=S)Nc1ccc(OC(F)F)cc1	x	i	i	i	1.5	i
COc1cc(CCC(N)c2cccc(O)c2)cc(OC)c1OC (centres undefined)	x	x	x	x	x	i
CC(C)N(C(=O)COC(=O)c1ccc(Cl)nc1)C(C)C	0.0625	i	i	i	-2.3	i
CN(c1ccccc1)S(=O)(=O)c1ccc(NC(=S)NC(=O)c2ccccc2)cc1	3.05*	i	i	i	-12.9	i
CCCNC(=O)c1ccccc1NC(=O)c1ccc(CSc2ccccc2)cc1	0.931	i	6*	i	-3.0	i
CCCOc1ccc(/C=C/C(=O)Nc2ccc([N+](=O)[O-])cc2)cc1	x	i	7*	i	-15.6	i
CCNC(=O)c1c(NC(=O)c2cc(-c3cc(C)cc(C)c3O)n[nH]2)sc2c1CCCC2	x	x	x	x	x	i
CCOC(=O)CC(NC(=O)Cn1nnc(-c2ccccc2F)n1)c1ccccc1Cl (centres undefined)	-1.29	i	i	i	-9.9	i
Cc1cccc(C(=O)NC(=S)NNC(=O)c2cccs2)c1	34.3*	8*	i	i	-1.9	i
Cc1cc(C)cc(NS(=O)(=O)c2ccc(-c3cnc(C4CC4)o3)cc2)c1	x	7*	i	i	-13.5	i
COc1ccc(NC(=O)Nc2ccc3c(c2)C(=O)N([C@H](C)CO)C[C@H](C)[C@@H](CN(C)C(=O)Nc2c(C)noc2C)O3)cc1	x	x	x	x	x	i
Clc1nc(NC2CCCCC2)c2cn[nH]c2n1	x	x	x	x	x	i
CC(Nc1cccc([N+](=O)[O-])c1)C(=O)Nc1ccc(S(=O)(=O)N2CCCC2)cc1 (centres undefined)	x	x	x	x	x	i
O=c1[nH]c(CN2CCN(c3ncccn3)CC2)nc2c(Br)cc(Br)cc12	0.47	i	i	-7.52*	-15.6	i
CCC(NC(=O)NC1CCCCC1)c1ccccc1 (centres undefined)	1.54	i	i	i	-4.8	i
Cn1ccc(NC(=O)Nc2cccc([N+](=O)[O-])c2)n1	0.0284	i	6*	i	-12.4	i
CC(C)Oc1ccc(C(=O)OC(C)C(=O)Nc2nc(-c3cccc([N+](=O)[O-])c3)cs2)cc1 (centres undefined)	-0.0504	i	i	i	-8.5	i
CC(=O)Nc1ccc(S(=O)(=O)NCCC(=O)OCC(=O)c2cccc(Br)c2)cc1	x	x	x	x	x	i
Cn1cccc1/C=N/n1c(-c2ccc(Cl)cc2Cl)n[nH]c1=S	x	8*	i	i	-4.9	i
Oc1c(Br)cc(Br)cc1CNc1cnc2ccccc2c1	x	i	6*	i	-10.1	i
COC(=O)c1ccc(NC(=O)Nc2ccc(F)cc2)cc1	-2.77	i	6*	i	-13.1	i
SMILES	KCC2 mod	KCNQ1 pot	KCNQ1 inh	KCNK9 inh	hERG rescue	KCNK3 block
CC(C)COc1ccc(-c2nn(-c3ccccc3)cc2/C=C2/SC(=S)N(CC(=O)O)C2=O)cc1	x	8*	i	i	-5.3	i
CCOc1cc(N2CCOCC2)c(OCC)cc1NC(=O)Cn1nc(C)c([N+](=O)[O-])c1C	x	i	i	i	8.3*	i
CC(C(=O)Nc1cccc(Br)c1)c1ccc([N+](=O)[O-])cc1 (centres undefined)	-1.08	i	6*	i	-7.2	i
O=C(COc1ccc(Cl)cc1Cl)NC(=S)N1CCCc2ccccc21	20.7*	i	i	i	13.1*	i
COc1ccccc1C(=O)NNC(=S)NC(=O)c1cccs1	x	10*	i	i	-19.3	i
CC1=CC(=O)c2c(O)ccc(O)c2C1=O	-5.07*	x	x	x	x	x
O=C(COc1ccccc1Br)Nc1ccc(S(=O)(=O)N2CCCC2)cc1	x	x	x	x	x	i
COc1ccc(C2CC(c3ccc([N+](=O)[O-])cc3)=NN2C(=O)c2ccccc2)cc1OC (centres undefined)	-0.932	i	i	-7.04*	-4.4	i
N#Cc1ccccc1OCC(=O)OCC(=O)Nc1ccc2c(c1)OCO2	x	x	x	x	x	i
COc1cccc(N/C=C/C(=O)c2ccc(OC)c(OC)c2)c1	x	i	i	i	-1.6	i
CCOc1ccc(C=NC23CN4CN(CN(C4)C2)C3)cc1	-0.297	i	i	i	12.2*	i
O=C(CCCN1C(=O)C(c2ccccc2)Oc2cccnc21)NCCc1ccc(Cl)cc1 (centres undefined)	x	i	i	i	-3.2	i
CN1C=CC(=O)[C@@H](O)[C@H]1c1ccccc1Br	x	x	x	x	x	i
CCNC(=O)CC1C(=O)N(c2ccc(C)cc2)C(=O)N1CCC(C)C (centres undefined)	x	i	i	i	-2.8	i
Cc1ccc(C(=O)N(C)CC(=O)Nc2ccc(Cl)c(C(F)(F)F)c2)cc1S(=O)(=O)N1CCCCC1	x	x	x	x	x	-10.9*
COc1cc(OC)c2c(=O)cc(-c3ccccc3)oc2c1	-0.737	i	i	i	-17.6	i
CCOC(=O)CSc1nnc2n1C(C)(C)Cc1ccccc1-2	0.0554	i	i	i	-23.9	i
Oc1c(Br)cc(Cl)cc1C=Nc1ccccc1Br	0.0301	8*	i	i	10.7*	i
O=C(COc1ccc(Br)cc1Br)NC(=S)N1CCCc2ccccc21	10.5*	i	i	i	6.8*	i

Source: PubChem BioAssay
